Values after ≈ are worked out from the molar mass of the structure shown.

From ChEMBL document CHEMBL4152223 (Eur J Med Chem, 2018) come the findings set out here.

Data set [1] deals with Mycobacterium avium. The data set is described as follows: Antimycobacterial activity against INH/RIF/OFX resistant Mycobacterium avium 330/88 after 21 days. Format: functional. The following applies: 330/88, 504 h.
The subject of data set [2] is Mycobacterium kansasii. The data set is described as follows: Antimycobacterial activity against Mycobacterium kansasii 235/80 after 21 days. The class given is functional. As to conditions: 235/80, 504 h.
The subject of data set [3] is Mycobacterium kansasii. The data set is described as follows: Antimycobacterial activity against Mycobacterium kansasii 6509/96 after 14 days. The class given is functional. The following applies: 6509/96, 336 h.
The subject of data set [4] is Mycobacterium kansasii. The data set is described as follows: Antimycobacterial activity against Mycobacterium kansasii 6509/96 after 21 days. The class given is functional. The following applies: 6509/96, 504 h.
In data set [5] the test system is Mycobacterium kansasii. The data set is described as follows: Antimycobacterial activity against Mycobacterium kansasii 235/80 after 14 days. The class given is functional. The following applies: 235/80, 336 h.
In data set [6] the test system is Mycobacterium tuberculosis. The data set is described as follows: Antimycobacterial activity against Mycobacterium tuberculosis H37Rv after 21 days. As to conditions: 504 h. The class given is functional.
The test system of data set [7] is Mycobacterium tuberculosis. The data set is described as follows: Antimycobacterial activity against Mycobacterium tuberculosis H37Rv after 14 days. The class given is functional. As to conditions: 336 h.
The subject of data set [8] is Mycobacterium avium. The data set is described as follows: Antimycobacterial activity against INH/RIF/OFX resistant Mycobacterium avium 330/88 after 14 days. Format: functional. The following applies: 330/88, 336 h.
In data set [9] the test system is HepG2. The data set is described as follows: Cytotoxicity against human HepG2 cells assessed as reduction in cell viability by MTS assay. Format: cell-based. The method, boiled down: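 HepG2 human hepatocellular carcinoma cells (passage 2-4) were cultured in Eagle's MEM with 10% FBS, 1% L-glutamine and non-essential amino acids. Compounds were dissolved in DMSO and tested in triplicate at eight concentrations. Viability was read by colorimetric MTS tetrazolium reduction. Controls were 100% viability and 0% viability (10% DMSO). IC50 is the concentration reducing viability to 50% of control.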

Data set [10] has as its system Mycobacterium kansasii. The data set is described as follows: Antimycobacterial activity against Mycobacterium kansasii 235/80 after 7 days. The class given is functional. The following applies: 235/80, 168 h.
The test system of data set [11] is Mycobacterium kansasii. The data set is described as follows: Antimycobacterial activity against Mycobacterium kansasii 6509/96 after 7 days. Format: functional. As to conditions: 6509/96, 168 h.
Data set [12] can be described thus: Selectivity index, ratio of IC50 for human HepG2 cells to MIC for Mycobacterium kansasii 6509/96. Format: toxicity. The following applies: read-out: Selectivity Index. Summed up:
(§1)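 SI is calculated as HepG2 IC50 divided by MIC. HepG2 cells (passage 2-4) were grown in EMEM with 10% FBS, L-glutamine and non-essential amino acids. Compounds in DMSO were tested in triplicate at eight concentrations, and viability was read by MTS tetrazolium reduction. IC50 is the concentration reducing viability to 50% of control. 10% DMSO served as the 0% viability control.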

Data set [13] can be described thus: Selectivity index, ratio of IC50 for human HepG2 cells to MIC for Mycobacterium kansasii 235/80. The class given is toxicity. The following applies: read-out: Selectivity Index. The method, boiled down: as §1
Data set [14] can be described thus: Selectivity index, ratio of IC50 for human HepG2 cells to MIC for Mycobacterium tuberculosis H37Rv after 14 days. As to conditions: read-out: Selectivity Index. Format: toxicity. The method, boiled down: as §1

The MIC is the least concentration at which growth counts as inhibited. Read a high MIC as a less susceptible organism. What is called IC50 is the concentration that gives 50% inhibition. As to `CCCCCCCCCCCCCCCCCCNC(=O)NNC(=O)c1ccncc1`, the MIC in [1], in data set [2], in data set [3], in data set [4], in data set [5] and in [6] was 250 µM (≈ 108 µg/mL) throughout. Besides, the minimal inhibitory concentration (MIC) in [7], in data set [8], in data set [10] and in data set [11] was 250 µM (≈ 108 µg/mL) throughout. Also, the IC50 in data set [9] is greater than 50 µM.
Consider `CCCCCCCCCCNc1nnc(-c2ccncc2)o1`, for which the MIC was 62.5 µM (≈ 18.9 µg/mL) in data set [1]; 16 µM (≈ 4.84 µg/mL) in [2]; 16 µM (≈ 4.84 µg/mL) in data set [3]; 16 µM (≈ 4.84 µg/mL) in data set [4]; 16 µM (≈ 4.84 µg/mL) in data set [5]; 16 µM (≈ 4.84 µg/mL) in data set [6]. Moreover, the MIC in data set [7] was 16 µM (≈ 4.84 µg/mL); in data set [8] it was 32 µM (≈ 9.68 µg/mL); in [10], 8 µM (≈ 2.42 µg/mL); in data set [11], 16 µM (≈ 4.84 µg/mL). The IC50 in [9] was greater than 50 µM.
In the case of `CCCCCCCCCCCCCNC(=O)NNC(=O)c1ccncc1`, the MIC was determined as 125 µM (≈ 45.3 µg/mL) in [1]; 62.5 µM (≈ 22.7 µg/mL) in data set [2]; 62.5 µM (≈ 22.7 µg/mL) in data set [3]; 62.5 µM (≈ 22.7 µg/mL) in data set [4]; 32 µM (≈ 11.6 µg/mL) in [5]; 62.5 µM (≈ 22.7 µg/mL) in data set [6]. Also, the MIC in data set [7] is 32 µM (≈ 11.6 µg/mL); in [8], 125 µM (≈ 45.3 µg/mL); in [10] it was 16 µM (≈ 5.8 µg/mL); in data set [11], 32 µM (≈ 11.6 µg/mL). Also, the IC50 in data set [9] was greater than 100 µM.
For `CCCCCCCCCCCNC(=O)NNC(=O)c1ccncc1`, the minimal inhibitory concentration (MIC) in data set [1] turned out to be 125 µM (≈ 41.8 µg/mL); in data set [2], 62.5 µM (≈ 20.9 µg/mL); in data set [3], 125 µM (≈ 41.8 µg/mL); in data set [4] it was 125 µM (≈ 41.8 µg/mL); in [5] it was 32 µM (≈ 10.7 µg/mL); in data set [6], 62.5 µM (≈ 20.9 µg/mL). In addition, the minimum inhibitory concentration (MIC) was determined as 32 µM (≈ 10.7 µg/mL) in [7], 125 µM (≈ 41.8 µg/mL) in [8], 16 µM (≈ 5.35 µg/mL) in data set [10] and 62.5 µM (≈ 20.9 µg/mL) in data set [11]. Also, the IC50 in data set [9] is greater than 50 µM.
On to `CCCNC(=O)NNC(=O)c1ccncc1`, for which the MIC was found to be 500 µM (≈ 111 µg/mL) in [1]; 16 µM (≈ 3.56 µg/mL) in data set [2]; 8 µM (≈ 1.78 µg/mL) in data set [3]; 8 µM (≈ 1.78 µg/mL) in data set [4]; 8 µM (≈ 1.78 µg/mL) in data set [5]; 1 µM (≈ 0.222 µg/mL) in data set [6]. Further, the MIC came out at 1 µM (≈ 0.222 µg/mL) in [7], 250 µM (≈ 55.6 µg/mL) in [8], 4 µM (≈ 0.889 µg/mL) in [10] and 4 µM (≈ 0.889 µg/mL) in data set [11]. For the same compound, the selectivity ratio in data set [12] and in data set [13] was greater than 312 in each case. Further, the IC50 in data set [9] is greater than 5000 µM. Besides, in data set [14], the selectivity ratio at 336 h is greater than 5000.
Regarding `CCCCCCCNC(=O)NNC(=O)c1ccncc1`, the MIC worked out at 250 µM (≈ 69.6 µg/mL) in data set [1]; 125 µM (≈ 34.8 µg/mL) in [2]; 250 µM (≈ 69.6 µg/mL) in [3]; 250 µM (≈ 69.6 µg/mL) in [4]; 125 µM (≈ 34.8 µg/mL) in data set [5]; 62.5 µM (≈ 17.4 µg/mL) in data set [6]. The MIC is 32 µM (≈ 8.91 µg/mL) in data set [7], 250 µM (≈ 69.6 µg/mL) in data set [8], 62.5 µM (≈ 17.4 µg/mL) in [10] and 125 µM (≈ 34.8 µg/mL) in data set [11]. For the same compound, in [9], the IC50 is greater than 500 µM.
